Screens deposited in PubChem BioAssay by Broad Institute.
The list is not random: actives were taken first. Their share in the collection is about 3.5%.
PGC1a acetyl inh – lowers PGC1a acetylation signal in U2OS cells. hit rate 0.17% among 350,000. AlphaScreen anti-acetyl-lysine; with virally co-expressed GCN5 acetyltransferase. inhibition, % at 15.6 µM. AID 651687;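 active means every replicate shows inhibition of at least 40%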;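 further: 0% = neutral control wells and 100% = positive control wells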
DENV2 CPE – inhibitors of DENV2 cytopathic effect; DENV2-infected cells, cytopathic effect rescue, plate reader; CPE inhibition, % at 9.99 µM; hit rate 1.7% among 350,000; AID 651640; in the data active means CPE inhibition above about 20%, passing the limit was not always enough; tested in BHK-21 cells;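 further: 0% = median of neutral control wells and 100% = median of positive control wells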
HIV Env fusion – HIV envelope-mediated fusion inhibition; HeLa-JRFL Env/CEM21 cell fusion, luciferase; hit rate 1.1% among 360,000; AID 651610; inhibition, % at 12.3 µM;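 active means mean replicate inhibition score of at least 50 and every replicate individually at or above 50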;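 further: 0% = plate neutral controls and 100% = maraviroc near 300 nM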
FN deposit inh – fibronectin deposition inhibition | AH1F fibroblasts, Alexa488-fibronectin deposition fluorescence, overnight | AID 743247 | inhibition, % at 12.6 µM | hit rate 0.086% among 350,000;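 active means mean inhibition across replicates of 30% or more, regardless of how many single replicates reach that level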;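 further: positive control wells lacked labelled fibronectin entirely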
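test system = AH1F fibroblasts assembling fluorescent fibronectin matrix | quantity = 10000 AH1F cells per well | buffer or medium = DMEM plus 2% serum, read in PBS | doses = single dose, pinned | incubation = 1 h cell attachment, overnight exposure to compound and label | detection = fluorescence at 485 nm excitation, 525 nm emission | read-out basis = inhibition from reduced deposited-fibronectin fluorescence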
Ecoli rRNA inh – selective bacterial rRNA inhibition in E. coli; GFP signal change (wild-type ribosome), % (concentration not given with the values); E. coli WT GFP vs humanized-ribosome RFP mutants, fluorescence, 24 h; active compounds read low; DMSO median 0, no signal -100; AID 720706; hit rate 1.6% among 350,000;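 active means significant combined selectivity score with lowered wild-type GFP, culture density cut under 30%, mutant RFP and density less affected; inactive means any of these conditions unmet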
PglD DTNB – PglD (C. jejuni) enzyme inhibition | AID 602405 | purified PglD enzyme, DTNB colorimetric CoA detection | inhibition, % at 12.5 µM | hit rate 0.098% among 360,000; in the data active means inhibition above about 16%, passing the limit was not always enough
The depositor's hits bear a star; ? = inconclusive; · = no result given; [ ] = another dose, or the depositor's remark.

SMILES | PGC1a acetyl inh | DENV2 CPE | HIV Env fusion | FN deposit inh | Ecoli rRNA inh | PglD DTNB
Cn1c(N)c(C(=O)COC(=O)/C=C/c2ccc(F)cc2)c(=O)n(C)c1=O | · | -10.3 | -3.9 | -7.8 | 3.3 | -3.9
COCCCN(Cc1ccco1)C(=O)Cn1ncc2c([nH]c3ccccc32)c1=O | -11.1 | 24.9* | 8.6 | -1.3 | -2.5 | -1.3
Cc1ccc(S(=O)(=O)N(C)C[C@H]2Oc3ccc(NC(=O)Nc4ccc(F)cc4)cc3C(=O)N([C@H](C)CO)C[C@@H]2C)cc1 | -1.0 | 9.8 | · | · | 0.6 | 2.7
OC[C@@H]1[C@@H](c2ccc(-c3cccc(F)c3)cc2)[C@@H]2CN(Cc3cncnc3)CCCCN12 | -1.7 | 46.7* | · | 2.7 | -0.7 | 5.2
O=C(Nc1cc([N+](=O)[O-])ccc1N1CCCC1)c1ccccc1 | -4.6 | -3.2 | 4.2 | -4.5 | -26.4* | 9.1
O=C(NCCN1CCCC1)[C@H]1[C@H](CO)[C@H]2Cn3c(cccc3=O)[C@@H]1N2C(=O)NC1CCCC1 | · | 23.4* | · | · | 2.2 | ·
Clc1cccc(OCCOCCN2CCNCC2)c1Cl | -5.8 | ? | 18.1 | 1.4 | -15.8* | -3.7
CCCN1[C@@H]2c3ccc(C4=CCCC4)c(=O)n3C[C@@H]2[C@@H](CO)[C@@H]1C(=O)NCCCN(C)C | · | 3.0 | · | · | 2.2 | 1.4
CCOc1ccc(N(CC(=O)Nc2cccc(C)c2)S(C)(=O)=O)cc1 | -4.1 | 42.7* | -34.9 | 1.0 | -4.1 | 5.7
C[C@H]1CN([C@@H](C)CO)C(=O)Cc2cc(NC(=O)Cn3cnnn3)ccc2O[C@@H]1CN(C)Cc1ccc(C(=O)O)cc1 | 4.7 | 6.5 | -11.3[16.7 µM] | · | 6.0 | -3.4
CS(=O)(=O)N1CCC(C(=O)Nc2ccc(F)c(Cl)c2)CC1 | 1.0 | -5.9 | -11.7 | -8.3 | 2.3 | -4.3
C[C@@H]1CN([C@H](C)CO)S(=O)(=O)c2ccc(-c3ccccc3)cc2O[C@@H]1CN(C)Cc1cccc(F)c1 | 4.7 | 7.8 | 44.3[16.7 µM] | -2.0 | 0.0 | -0.7
CCCN1C[C@@H](C)[C@@H](OC)CN(C)C(=O)c2cc(NC(=O)C3CCOCC3)ccc2OC[C@H]1C | 7.0 | 26.2* | 0.5[16.7 µM] | 1.9 | 0.4 | -4.1
COc1ccc(-c2nc(CN3CCC(C(=O)N4CCOCC4)CC3)c(C)o2)c(OC)c1 | -1.4 | 43.6* | · | -22.1 | 13.8 | 1.0
C[C@H]1CN([C@@H](C)CO)C(=O)Cc2cc(NC(=O)CCCCCC(=O)Nc3ccccc3N)ccc2O[C@H]1CN(C)C(=O)Nc1cccc2ccccc12 | 4.1 | 27.6* | · | · | 2.8 | ·
O=C(c1ccncc1)N1CCCC(N2CCN(c3cccc(C(F)(F)F)c3)CC2)C1 (centres undefined) | · | 20.9* | 15.5 | 1.5 | 0.6 | 3.2
O=c1oc2c(CN3CCOCC3)c(O)ccc2c2c1CCC2 | · | · | -58.2 | -3.0 | · | 3.7
CCOc1cc(N2CCOCC2)c(OCC)cc1NC(=O)COC(=O)CCOc1ccc(C(C)(C)C)cc1 | -4.5 | -10.1 | -7.4 | 3.8 | 3.7 | -2.0
Cc1ccc2nc(-c3ccc(N)cc3)sc2c1 | 0.1 | 9.7 | -113.0 | -9.3 | -44.0* | 4.0
C[C@H]1CN([C@@H](C)CO)C(=O)c2cc(C#Cc3cccc(F)c3)cnc2O[C@@H]1CN(C)C(=O)C1CCCCC1 | -16.7 | 10.8 | -14.5[16.7 µM] | · | -5.0 | 3.6
CCOC(=O)N(C)c1c(CC)nc2c(OCc3cc(Cl)cc(Cl)c3)cccn12 | -15.0 | -4.7 | 56.0* | 9.9 | -60.0 | 1.6
COC(=O)C1=C(C)N(Cc2ccc(Cl)cc2)C(=S)NC1c1cccc(F)c1 (centres undefined) | · | -7.5 | 7.7 | 9.3 | -4.1 | ·
CCN(CC)C(=O)c1ccccc1NC(=O)c1cccc(S(=O)(=O)N(CC)CC)c1 | -7.5 | -2.7 | -10.0 | 0.7 | -7.8 | ·
Cc1ccccc1-c1nc(CN2CCC(C(=O)NCCC3=CCCCC3)CC2)c(C)o1 | -8.8 | · | 72.6* | 8.1 | · | 10.1
COc1ccc2c3c(n(C)c2c1)[C@H](CO)N(C(=O)c1cccnc1)CC31CN(S(C)(=O)=O)C1 | 0.2 | -4.6 | · | · | 2.2 | ·
SMILES | PGC1a acetyl inh | DENV2 CPE | HIV Env fusion | FN deposit inh | Ecoli rRNA inh | PglD DTNB
CCOc1cc(/C=C2\N=C(C)OC2=O)cc(Br)c1OCCc1ccccc1 | 8.8 | -6.9 | · | · | -23.5* | -5.3
CC1(CCc2ccccc2)NC(=O)N(Cc2cc([N+](=O)[O-])cc3c2OCOC3)C1=O (centres undefined) | 2.5 | -6.1 | 29.2 | -9.5 | -24.4* | -15.8
Cc1cccc(-c2ccc([C@@H]3[C@H]4CN(C(=O)c5cnccn5)CC(=O)N4[C@H]3CO)cc2)c1 | · | · | · | · | -1.1 | ·
CCc1nnc(N/N=C/c2ccc(-c3ccc([N+](=O)[O-])cc3)o2)n1N | -7.4 | 2.7 | -2.7 | -5.0 | -36.8* | ·
O=C(NCCSCc1ccccc1)c1ccc(C2SCC(=O)N2Cc2ccccc2)cc1 (centres undefined) | -10.6 | · | 63.7* | -7.0 | · | -6.5
CCOc1cccc(/C=N/NC(=O)c2cccnc2)c1O | 4.8 | ? | 10.1 | 13.6 | -16.4 | 2.3
O=C(NN1C(=O)NC2(CCCCC2)C1=O)c1cc(F)cc(F)c1 | -6.5 | 32.1* | 3.1 | 2.0 | 7.6 | 4.4
O=C(Cc1ccccc1)N[C@@H]1C=C[C@@H](CC(=O)N2CCCCC2)O[C@@H]1CO | 2.1 | 1.7 | 13.8[16.7 µM] | -1.1 | -2.7 | 1.9
CCS(=O)(=O)Nc1ccc2c(c1)C(=O)N(C)C[C@@H](OC)[C@H](C)CN(C(=O)NC(C)C)[C@@H](C)CO2 | 7.7 | -4.8 | · | 10.2 | -3.9 | 4.0
Cc1noc(C)c1NC(=O)Nc1ccc2c(c1)CC(=O)N([C@@H](C)CO)C[C@H](C)[C@H](CN(C)C)O2 | -7.9 | 21.1* | · | · | 4.0 | -0.2
COc1cccc(Nc2nc(-c3sc(NC(=O)c4ccco4)nc3C)cs2)c1 | · | -2.0 | 66.2* | -5.7 | -0.6 | 5.1
C=CCOC(=O)C1=C(C)NC(SCC(=O)Nc2ccc(C)c(Cl)c2)=C(C#N)C1c1ccco1 (centres undefined) | -8.6 | · | 55.4* | 0.9 | · | -7.3
COc1c(O)cc2c(c1O)C1OC(CO)C(O)C(O)C1OC2=O (centres undefined) | 8.6 | 11.1 | 12.5 | 1.4 | -22.3* | 8.4
Fc1ccc(C(c2nnnn2Cc2ccccc2)N2CCSCC2)cc1 (centres undefined) | -13.5 | 9.6 | · | · | -13.2 | 6.5
C[C@@H]1CN([C@@H](C)CO)C(=O)c2cc(NC(=O)Nc3ccc(F)cc3)ccc2O[C@@H](C)CCCCO[C@H]1CN(C)Cc1ccc2c(c1)OCO2 | -6.6 | 22.0* | 18.1[16.7 µM] | · | -3.8 | -2.8
Cc1noc(C)c1NC(=O)N[C@@H]1CC[C@H](CCNC(=O)C2CCCC2)O[C@@H]1CO | 4.9 | 14.0 | 4.2[16.7 µM] | -4.0 | 0.1 | 4.4
Cc1cc(C[n+]2cc(Cl)ccc2N)c2ncccc2c1 | -9.7 | 7.8 | 4.0 | 4.0 | 16.0 | 0.6
C[C@@H]1CCCCO[C@H](CN(C)CC2CCCCC2)[C@@H](C)CN([C@H](C)CO)C(=O)c2cc(NC(=O)Nc3ccc(F)cc3)ccc2O1 | 2.9 | -9.7 | -5.1[16.7 µM] | · | 1.0 | 0.0
COc1ccc2c3c([nH]c2c1)[C@@H](CO)N(S(C)(=O)=O)CC31CCN(CC2CC2)CC1 | · | -8.2 | · | · | 2.9 | ·
Cc1ccc(S(=O)(=O)N(C)C[C@@H]2Oc3ccc(NC(=O)CCN4CCOCC4)cc3CC(=O)N([C@H](C)CO)C[C@@H]2C)cc1 | 2.7 | 5.7 | · | · | 5.0 | 2.3
Cc1cccc(S(=O)(=O)N(C)C[C@@H]2OCc3cn(nn3)CCCC(=O)N([C@@H](C)CO)C[C@@H]2C)c1 | -3.3 | 6.8 | -2.0[16.7 µM] | -9.9 | 0.2 | -1.4
